According to ChEMBL document CHEMBL2434944, “Novel acetamidothiazole derivatives: synthesis and in vitro anticancer evaluation” (Eur J Med Chem, 2013):

How the values were obtained:
[1] = tested on: MDA-MB-231; assay: Growth inhibition of human MDA-MB-231 cells assessed as cell growth at 10^-5 M after 48 hrs by sulforhodamine B assay relative to control; assay type: functional; details: MDA-MB-231, 48 h, read-out: Activity
In short: (§1)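 NCI-60 single-dose screen at 10^-5 M. Cells grown in RPMI 1640 with 5% FBS and 2 mM L-glutamine, plated at 5,000–40,000 cells/well according to doubling time, and preincubated 24 h at 37°C, 5% CO2. Compound dissolved in DMSO and added. Exposure 48 h. Adherent cells fixed with cold TCA (10% final), suspension cells with 16% final TCA. Read-out is 0.4% SRB staining, dye solubilised in 10 mM Tris, absorbance at 515 nm. Percent growth is calculated against the time-zero plate and untreated control.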

[2] = target: T1, Vitamin D3 receptor (Homo sapiens, UniProt P11473); assay: Inhibition of human vitamin D3 receptor
T1 sequence (P11473 whole entry): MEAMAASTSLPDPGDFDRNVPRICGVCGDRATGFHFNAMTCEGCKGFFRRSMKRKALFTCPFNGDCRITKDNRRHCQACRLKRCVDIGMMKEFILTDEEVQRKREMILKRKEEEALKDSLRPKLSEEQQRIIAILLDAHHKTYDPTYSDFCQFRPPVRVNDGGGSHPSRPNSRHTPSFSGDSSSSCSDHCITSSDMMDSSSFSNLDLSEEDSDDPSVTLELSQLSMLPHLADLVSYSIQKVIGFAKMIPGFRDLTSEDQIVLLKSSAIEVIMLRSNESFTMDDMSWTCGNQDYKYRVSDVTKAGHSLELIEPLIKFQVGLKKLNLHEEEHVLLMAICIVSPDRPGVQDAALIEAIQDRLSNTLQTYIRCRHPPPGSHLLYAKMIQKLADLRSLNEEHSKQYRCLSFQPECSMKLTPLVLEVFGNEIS

[3] = tested on: HCT-116; assay: Growth inhibition of human HCT116 cells assessed as cell growth at 10^-5 M after 48 hrs by sulforhodamine B assay relative to control; assay type: functional; details: HCT-116, 48 h, read-out: Activity; in short: as §1
[4] = tested on: U-251; assay: Growth inhibition of human U251 cells assessed as cell growth at 10^-5 M after 48 hrs by sulforhodamine B assay relative to control; assay type: functional; details: U-251, 48 h, read-out: Activity
In short: (§2)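 NCI-60 single-dose screen, 10^-5 M final. Cells grown in RPMI 1640 with 5% FBS and 2 mM L-glutamine, seeded at 5,000–40,000 cells/well by doubling time. Preincubated 24 h at 37°C, 5% CO2. Compound in DMSO, diluted in medium with gentamicin, then 48 h exposure. Fixed with cold TCA, SRB stained, A515 read. Percent growth vs untreated control, time-zero plate corrected.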

[5] = tested on: NCI-H522; assay: Growth inhibition of human NCI-H522 cells assessed as cell growth at 10^-5 M after 48 hrs by sulforhodamine B assay relative to control; assay type: functional; details: NCI-H522, 48 h, read-out: Activity; in short: as §1
[6] = tested on: UACC-62; assay: Growth inhibition of human UACC62 cells assessed as cell growth at 10^-5 M after 48 hrs by sulforhodamine B assay relative to control; assay type: functional; details: UACC-62, 48 h, read-out: Activity; in short: as §2
[7] = tested on: K562; assay: Growth inhibition of human K562 cells assessed as cell growth at 10^-5 M after 48 hrs by sulforhodamine B assay relative to control; assay type: functional; details: K562, 48 h, read-out: Activity; in short: as §1
[8] = tested on: SF-268; assay: Growth inhibition of human SF268 cells assessed as cell growth at 10^-5 M after 48 hrs by sulforhodamine B assay relative to control; assay type: functional; details: SF-268, 48 h, read-out: Activity; in short: as §1
[9] = tested on: OVCAR-4; assay: Growth inhibition of human OVCAR4 cells assessed as cell growth at 10^-5 M after 48 hrs by sulforhodamine B assay relative to control; assay type: functional; details: OVCAR-4, 48 h, read-out: Activity; in short: as §1
[10] = tested on: HCT-15; assay: Growth inhibition of human HCT15 cells assessed as cell growth at 10^-5 M after 48 hrs by sulforhodamine B assay relative to control; assay type: functional; details: HCT-15, 48 h, read-out: Activity; in short: as §1
[11] = tested on: BT-549; assay: Growth inhibition of human BT549 cells assessed as cell growth at 10^-5 M after 48 hrs by sulforhodamine B assay relative to control; assay type: functional; details: BT-549, 48 h, read-out: Activity; in short: as §1
[12] = tested on: HL-60(TB); assay: Growth inhibition of human HL-60(TB) cells assessed as cell growth at 10^-5 M after 48 hrs by sulforhodamine B assay relative to control; assay type: functional; details: HL-60, 48 h, read-out: Activity
In short: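 NCI-60 one-dose screen at 10^-5 M. Cells were grown in RPMI 1640 with 5% FBS and 2 mM L-glutamine and plated at 5,000–40,000 cells/well. They were preincubated 24 h at 37°C under 5% CO2, then exposed for 48 h. Suspension cells were fixed with 80% TCA (16% final) and stained with 0.4% SRB, read at 515 nm. Percent growth is versus untreated control, corrected for time-zero.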

[13] = tested on: CAKI-1; assay: Growth inhibition of human CAKI-1 cells assessed as cell growth at 10^-5 M after 48 hrs by sulforhodamine B assay relative to control; assay type: functional; details: CAKI-1, 48 h, read-out: Activity; in short: as §1
[14] = tested on: DU-145; assay: Growth inhibition of human DU145 cells assessed as cell growth at 10^-5 M after 48 hrs by sulforhodamine B assay relative to control; assay type: functional; details: DU-145, 48 h, read-out: Activity; in short: as §1
[15] = tested on: OVCAR-5; assay: Growth inhibition of human OVCAR5 cells assessed as cell growth at 10^-5 M after 48 hrs by sulforhodamine B assay relative to control; assay type: functional; details: OVCAR-5, 48 h, read-out: Activity; in short: as §1
[16] = tested on: SF-295; assay: Growth inhibition of human SF295 cells assessed as cell growth at 10^-5 M after 48 hrs by sulforhodamine B assay relative to control; assay type: functional; details: SF-295, 48 h, read-out: Activity; in short: as §1

| Compound | growth at 10 µM [1] [%] | Ki [2] [µM] | growth at 10 µM [3] [%] | growth at 10 µM [4] [%] | growth at 10 µM [5] [%] | growth at 10 µM [6] [%] | growth at 10 µM [7] [%] | growth at 10 µM [8] [%] | growth at 10 µM [9] [%] | growth at 10 µM [10] [%] | growth at 10 µM [11] [%] | growth at 10 µM [12] [%] | growth at 10 µM [13] [%] | growth at 10 µM [14] [%] | growth at 10 µM [15] [%] | growth at 10 µM [16] [%] |
| --- | --- | --- | --- | --- | --- | --- | --- | --- | --- | --- | --- | --- | --- | --- | --- | --- |
| CC(=O)N1CCN(C(=O)Cn2c(-c3ccc(C)cc3)csc2=N)CC1 | 75.3 | 2.84 | 85.9 | 85 | 76.9 | 74.2 | 84.3 | 101 | 97 | 90.6 | 104 | 108 | 81.5 | 110 | 122 |  |
| CC(=O)N1CCN(C(=O)Cn2c(-c3ccccc3)csc2=N)CC1 | 95.4 | 4.66 | 96.1 | 96.9 | 81.3 | 89.6 | 86.8 | 100 | 96.9 | 94.5 | 98 | 111 | 76.8 | 112 | 105 |  |
| N=c1scc(-c2ccccc2)n1CC(=O)N1CCOCC1 | 95.1 | 24.4 | 98.6 | 95.1 | 94.2 | 92.5 | 89.2 | 104 | 97.3 | 99.2 | 103 | 118 | 76.2 | 107 | 96.3 |  |
| N=c1scc(-c2ccc(Cl)cc2)n1CC(=O)N1CCN(c2ccccc2)CC1 | 114 | 3.07 | 101 | 89.6 | 76.9 | 98.1 | 84.8 | 105 | 86.4 | 96.8 | 102 | 89.8 | 93.3 | 114 | 93.8 | 89.7 |
| CC(=O)N1CCN(C(=O)Cn2c(-c3ccc(Cl)cc3)csc2=N)CC1 | 111 | 2.28 | 93 | 85.9 | 62.1 | 81.9 | 72 | 95.1 | 77.2 | 86.5 | 89.9 | 98 | 82.8 | 99 | 101 |  |
| Cc1ccc(-c2csc(=N)n2CC(=O)N2CCOCC2)cc1 | 98.4 | 13.7 | 101 | 91.8 | 93 | 98.1 | 100 | 101 | 102 | 98.1 | 99.3 | 93.2 | 89.2 | 108 | 102 | 83.6 |
| N=c1scc(-c2ccc(Cl)cc2)n1CC(=O)N1CCOCC1 | 97.5 | 4.13 | 87.4 | 88.3 | 79.5 | 83.2 | 70.9 | 102 | 82.2 | 89.9 | 95.5 | 96.6 | 84.4 | 104 | 113 |  |
| Cc1ccc(-c2csc(=N)n2CC(=O)N2CCN(C)CC2)cc1 | 83.4 | 17.1 | 104 | 83.9 | 80.6 | 72.6 | 82.9 | 96.7 | 87.4 | 91.6 | 115 | 109 | 78 | 109 | 116 | 83.4 |
| Cc1ccc(-c2csc(=N)n2CC(=O)N2CCN(c3ccccc3)CC2)cc1 | 78.8 | 1.03 | 103 | 95.3 | 95.5 | 85.9 | 100 | 105 | 88.4 | 104 | 92.6 | 127 | 70.4 | 104 | 110 |  |
| N=c1scc(-c2ccccc2)n1CC(=O)N1CCN(c2ccccc2)CC1 | 95 | 1.6 | 107 | 91.2 | 85.1 | 93.5 | 103 | 101 | 90.5 | 97 | 95.5 | 99 | 87.5 | 111 | 94.1 | 72.4 |
| CN1CCN(C(=O)Cn2c(-c3ccccc3)csc2=N)CC1 | 78.8 | 28.3 | 91.6 | 88.2 | 82.3 | 85.9 | 98.2 | 96.2 | 88.4 | 87.6 | 92.6 | 100 | 70.4 | 104 | 110 | 65.9 |
| CN1CCN(C(=O)Cn2c(-c3ccc(Cl)cc3)csc2=N)CC1 | 103 | 3.66 | 94.4 | 91.2 | 86.7 | 90.2 | 73.1 | 98.4 | 90.5 | 93.1 | 104 | 102 | 85.9 | 99 | 96.4 |  |
